Laboratory results reported in ChEMBL document CHEMBL4184263, “Synthetic analogues of the montanine-type alkaloids with activity against apoptosis-resistant cancer cells” (2018).
Activity calls are given as the source filed them. The rule behind the calls is not given here.

How the values were obtained:
SK-MEL-28 = experiment: Growth inhibition of apoptosis resistant human SK-MEL-28 cells assessed as reduction in cell viability incubated for 72 hrs by MTT assay; type: functional; conditions: SK-MEL-28, 72 h
Method in brief: (§1)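 Cells were grown at 37 °C, 95% humidity and 5% CO₂, trypsinized and seeded. After 24 h they were treated for 72 h with compound from 10 nM to 100 μM, prepared from a 10 mM DMSO stock, or left untreated. Viability was read as MTT reduction to formazan, with untreated control optical density set as 100%. The 50% growth-reducing concentration was derived as the mean of experiments run in sextuplicate.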

MCF7 = experiment: Growth inhibition of apoptosis sensitive human MCF7 cells assessed as reduction in cell viability incubated for 72 hrs by MTT assay; type: functional; conditions: MCF7, 72 h; method in brief: as §1
Hs 683 = experiment: Growth inhibition of apoptosis sensitive human Hs683 cells assessed as reduction in cell viability incubated for 72 hrs by MTT assay; type: functional; conditions: Hs 683, 72 h; method in brief: as §1
B16-F10 = experiment: Growth inhibition of apoptosis sensitive mouse B16F10 cells assessed as reduction in cell viability incubated for 72 hrs by MTT assay; type: functional; conditions: B16-F10, 72 h; method in brief: as §1
A549 = experiment: Growth inhibition of apoptosis resistant human A549 cells assessed as reduction in cell viability incubated for 72 hrs by MTT assay; type: functional; conditions: A549, 72 h; method in brief: as §1
U373 MG = experiment: Growth inhibition of apoptosis resistant human U373 cells assessed as reduction in cell viability incubated for 72 hrs by MTT assay; type: functional, U-373MG ATCC; method in brief: as §1
Homo sapiens = species on record: Homo sapiens; experiment: Antiproliferative activity against human GSC22 cells assessed as inhibition of cell proliferation at 1 uM incubated for 72 hrs by bromodeoxyuridine incorporation based immunoassay; type: functional
Method in brief: (§2)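 Patient-derived glioblastoma stem-like GSC22 cells were seeded at 1×10^3 cells/well and cultured for 24 h. They were then exposed for 72 h to compound at 1 μM to 30 μM, with DMSO as vehicle control. BrdU was added for the final 4 h. Incorporation was detected with a peroxidase-conjugated anti-BrdU antibody and substrate reaction read at 450/550 nm. Data are mean ± SEM, n=3, compared with vehicle.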

[1] = Antiproliferative activity against human GSC22 cells assessed as inhibition of cell proliferation at 10 uM incubated for 72 hrs by bromodeoxyuridine incorporation based immunoassay; type: functional; method in brief: as §2

| SMILES | GI50 (SK-MEL-28) [µM] | GI50 (MCF7) [µM] | GI50 (Hs 683) [µM] | GI50 (B16-F10) [µM] | GI50 (A549) [µM] | GI50 (U373 MG) [µM] | inhibition (Homo sapiens) | inhibition at 10 µM [1] [%] |
| --- | --- | --- | --- | --- | --- | --- | --- | --- |
| CO[C@H]1C[C@H]2C(=C[C@@H]1Cl)[C@H]1C[N@@]2Cc2cc3c(cc21)OCO3 | 26 | 17 | 6 | 7 | 6 | 51 |  |  |
| C#CCO[C@H]1C=C2[C@H]3C[N@@](Cc4cc5c(cc43)OCO5)[C@H]2C[C@@H]1OC | 28 | 28 | 24 | 10 | 23 | 42 |  |  |
| CO[C@H]1C[C@H]2C(=C[C@@H]1Cl)[C@H]1C[N@@]2Cc2c(I)c3c(c(I)c21)OCO3 | > 100 | 78 | 71 | 39 | 78 | > 100 |  |  |
| CO[C@H]1C[C@H]2C(=C[C@@H]1NCc1ccccc1)[C@H]1C[N@@]2Cc2cc3c(cc21)OCO3 | 65 | 44 | 67 | 10 | 59 | 72 |  |  |
| CCO[C@H]1C=C2[C@H]3C[N@@](Cc4cc5c(cc43)OCO5)[C@H]2C[C@@H]1OC | > 100 | 82 | > 100 | 40 | 59 | > 100 |  |  |
| CO[C@H]1C[C@H]2C(=C[C@@H]1c1ccc[nH]1)[C@H]1C[N@@]2Cc2cc3c(cc21)OCO3 | 67 | 68 | 95 | 11 | 86 | > 100 |  |  |
| CO[C@@H]1C=C[C@@]23c4cc5c(cc4CN(C[C@@H]2O)[C@H]3C1)OCO5 [(+)-HAEMANTHAMINE] |  |  |  |  |  |  | Active | 80 to 95 |
| C=CCO[C@H]1C=C2[C@H]3C[N@@](Cc4cc5c(cc43)OCO5)[C@H]2C[C@@H]1OC | 14 | 20 | 7 | 7 | 10 | 20 |  |  |
| CO[C@H]1C[C@H]2C(=C[C@@H]1c1c[nH]c3ccccc13)[C@H]1C[N@@]2Cc2cc3c(cc21)OCO3 | 9 | 23 | 24 | 4 | 18 | 9 | Active | 80 to 95 |
| CO[C@H]1C[C@H]2C(=C[C@@H]1Cl)[C@H]1C[N@@+]2([O-])Cc2cc3c(cc21)OCO3 | > 100 | > 100 | > 100 | > 100 | > 100 | > 100 |  |  |
| CO[C@H]1C[C@H]2C(=C[C@@H]1Cl)[C@H]1C[N@@]2Cc2c1cc1c(c2I)OCO1 | > 100 | > 100 | > 100 | > 100 | > 100 | > 100 |  |  |
| CO[C@H]1C[C@H]2C(=C[C@@H]1O)[C@H]1CN2Cc2cc3c(cc21)OCO3 | 8 | 13 | 4 | 8 | 5 | 31 |  |  |
| CO[C@H]1C[C@H]2C(=C[C@H]1Br)[C@H]1C[N@@]2Cc2cc3c(cc21)OCO3 | 18 | 19 | 5 | 7 | 9 | 25 |  |  |
| CO[C@H]1C=C2[C@H]3C[N@@](Cc4cc5c(cc43)OCO5)[C@H]2C[C@@H]1OC | 4 | 4 | 3 | 3 | 3 | 5 | Active | 80 to 95 |
| C#CC[N@@+]12Cc3cc4c(cc3[C@H](C1)C1=C[C@H](Cl)[C@@H](OC)C[C@@H]12)OCO4 | > 100 | > 100 | > 100 | > 100 | > 100 | > 100 |  |  |
| CO[C@H]1C[C@H]2C(=C[C@@H]1O)[C@H]1C[N@]2[C@@H](OS(C)(=O)=O)c2cc3c(cc21)OCO3 | > 100 | > 100 | > 100 | 72 | > 100 | > 100 |  |  |
